Most compounds without a hit are left out; they make up all but 1.2% or so of the library.
proCasp7 act – activates human procaspase-7, counter-screen for procaspase-3 activators; 0.093% of 330,000 active; activation, % at 8.5 µM; recombinant procaspase-7, Ac-DEVD-pNA absorbance 405 nm; D23A/D198A/D206A triple mutant, cannot self-cleave; scale: DMSO 0, 5 µM enzyme 100; P55210; AID 463210;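 active = percent activation above the screen-wide mean plus 3 SD, cut at about 25% in these data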
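Material: Procaspase-7 triple mutant (PC-7 D3A) | Quantity: 2 µM procaspase-7 mutant as dispensed | Reagent: DEVD-pNA substrate | Times: 1 h preincubation, 2 h reaction | Technique: 405 nm absorbance of p-nitroaniline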
procasp3 activ – activators of human procaspase-3. activation, % at 8.5 µM. 0.11% of 330,000 active. recombinant procaspase-3 D3A, Ac-DEVD-pNA absorbance 405 nm. P42574;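 active = activation above the mean of all tested compounds plus 3 SD, cut at about 21% in these data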;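 also: 0% = DMSO alone and 100% = DMSO wells spiked with extra 5 µM PC-3 D3A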
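Test system: Procaspase-3 D3A mutant, all three cleavage aspartates alanine | Dosing: Single dose, 8.5 µM nominal compound, 0.8% DMSO | Schedule: 1 h preincubation, 2 h reaction | Technique: 405 nm absorbance of p-nitroaniline, reads at 0 and 120 min | Repeats: One well per compound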
PP5 primary – PP5 (human) phosphatase inhibition; purified PP5c, OMFP substrate fluorescence; 0.18% of 320,000 active; P53041; inhibition, % at 6.7 µM;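 active = inhibition above the campaign's mean inhibition across all tested compounds plus 3 SD, cut at about 9.5% in these data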;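 also: 0% = DMSO only and 100% = 100 µM cantharidin control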
PP1 inh – blocks human PP1-alpha phosphatase, a PP5 counter-screen | P62136 | purified PP1alpha, OMFP fluorescence | inhibition, % at 6.7 µM | 0.9% of 320,000 active;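 active = inhibition above the mean inhibition of all tested compounds plus 3 SD, computed separately for each screening campaign, cut at about 15% in these data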
Target sequence (P62136 whole entry, looked up): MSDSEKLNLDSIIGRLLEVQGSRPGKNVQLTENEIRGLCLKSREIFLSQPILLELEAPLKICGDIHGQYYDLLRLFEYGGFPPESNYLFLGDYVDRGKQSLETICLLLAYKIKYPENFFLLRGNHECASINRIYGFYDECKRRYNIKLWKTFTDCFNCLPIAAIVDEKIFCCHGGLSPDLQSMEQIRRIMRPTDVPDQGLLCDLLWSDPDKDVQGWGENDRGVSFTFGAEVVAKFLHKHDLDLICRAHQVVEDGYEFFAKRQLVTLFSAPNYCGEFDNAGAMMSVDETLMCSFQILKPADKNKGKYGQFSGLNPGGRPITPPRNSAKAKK
PP5 conf – PP5 (human) inhibition, confirmation | shares compounds with PP5 primary | Purified PP5, fluorogenic phosphatase substrate, fluorescence | inhibition, % at 6.7 µM | 22% of 460 active | AID 2331; in the data active = inhibition above about 9.5%
PP1 counter 3x – counter-screen for PP5 inhibitors: human PP1 phosphatase inhibition; PP1 enzyme, fluorescent phosphatase substrate; shares compounds with PP5 primary; 4% of 460 active; inhibition, % at 6.7 µM; in the data active = inhibition above about 16%
* marks the source's active call; other numbers are inactive results; · = no result shown.

SMILES	proCasp7 act	procasp3 activ	PP5 primary	PP1 inh	PP5 conf	PP1 counter 3x
COc1ccc(NC(=O)C2CC(=O)N(C)C(=Nc3ccc4c(c3)OCO4)S2)cc1 (stereo unspecified)	1	-7	12*	-3	-1	0
Cc1nnc(NC(=O)C2C3C=CC(O3)C2C(=O)O)s1 (stereo unspecified)	-13	-1	16*	1	16*	13
O=C(O)CCC(=O)c1c[nH]c2ccccc12	-3	3	12*	-2	-6	-2
COc1ccccc1N1CCN(C(=O)CCNC(=O)c2ccco2)CC1	6	6	1	-5	·	·
CCOC(=O)C(NC(=O)Nc1ccc(O)cc1)(c1ccccc1)C(F)(F)F (stereo unspecified)	4	0	11*	-10	1	0
COc1ccc(N(C)S(=O)(=O)c2cccc(C(=O)OCC(=O)N(C)c3ccccc3)c2)cc1	9	1	·	·	·	·
O=C(C1CCC(CNS(=O)(=O)c2ccccc2)CC1)N1CCCCC1 (stereo unspecified)	4	-1	9.9*	2	-4	-5
O=C1CN(c2nc(-c3cccnc3)nc3scc(-c4ccccc4)c23)CCN1	-7	1	10*	0	-1	1
Cc1ccc(NC(=O)C2C3C=CC(O3)C2C(=O)O)c(C)c1 (stereo unspecified)	-12	-5	18*	3	0	12
COc1ccc(C(=O)N/C(=C\c2ccccc2)C(=O)Nc2ccccc2C(=O)O)cc1	-7	1	1	-2	·	·
C=CCN1C=C2C(=O)C(C)(OC(=O)CCC(=O)OC)C(=O)C=C2C=C1C1CC1 (stereo unspecified)	-8	-2	9	-3	·	·
CCN(CC)CC(=O)c1c[nH]c2ccccc12	8	9	1	-4	·	·
COc1ccccc1NC(=O)C1C2C=CC(O2)C1C(=O)O (stereo unspecified)	-4	-8	15*	3	3	7
O=C(NCCc1c[nH]c2ccccc12)C(=O)Nc1cc2c3c(c1)CC(=O)N3CCC2	-4	-4	0	1	·	·
CCN1C(=O)[C@H]2[C@@H](c3ccc(-c4ccccc4)cc3)N[C@@](CC(C)C)(C(=O)OC)[C@H]2C1=O	-1	2	1	-2	·	·
Cc1c(Cl)cccc1NC(=O)C1CCN(S(C)(=O)=O)CC1	10	-1	-2	-5	·	·
O=C(NNc1cc(N2CCOCC2)nc(N2CCOCC2)n1)c1ccc(Cl)c(Cl)c1	2	-1	6	2	·	·
Cc1ccc(NC(=O)C2C3C=CC(O3)C2C(=O)O)cc1C (stereo unspecified)	-8	-7	23*	2	4	23*
Cc1cccc(-c2nnc(NC(=O)c3ccc(Cl)cc3)o2)c1	15	3	9.6*	11	1	24*
O=C(Nc1cccc2ncccc12)c1ccc(-c2ccc(Br)cc2)o1	-1	4	13*	-1	-2	-2
Cc1nc(C)c(-c2ccnc(/N=C/NO)n2)s1	3	-8	0	-6	·	·
CCCCC1=NN(C(=O)c2cocc2C)C(O)(C(F)(F)F)C1 (stereo unspecified)	-4	3	13*	-1	-3	-4
Cc1ccc(-n2c(SCC(=O)Nc3nccs3)nc3c(c2=O)SCC3)cc1	5	-1	1	-4	·	·
Cn1ccnc1C(=O)c1ccc(Cl)c(S(=O)(=O)N2CCOCC2)c1	14	-7	10.0*	-2	-3	-3
CCOc1ccc(C(=O)/C=C/c2cn(CN3CCN(C)CC3)c3ccccc23)cc1	-15	-27	11*	7	0	-1
Cn1ccnc1C(=O)c1ccc(S(=O)(=O)N2CCCC2)cc1	0	-8	-1	-6	·	·
COC(=O)CCC(=O)OC1(C)C(=O)C=C2C=C(C3CC3)N(CCCOC(C)C)C=C2C1=O (stereo unspecified)	-13	-9	10*	5	35*	11
